Assays:
[1] = system: Human betaherpesvirus 5; assay: Antiviral activity against HCMV infected HFF cells after 5 days by dot blot assay; type: functional, organism-based
How it was run: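 HFF fibroblasts infected with luciferase-expressing recombinant CMV (rCMVLUC), then cultured 5 days across a range of drug concentrations. Viral DNA harvested, immobilized on membrane, hybridized with radiolabeled CMV-specific probe. IC50 = concentration giving 50% reduction of membrane-bound radioactivity relative to vehicle-only infected cells.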

[2] = Clearance in rat; type: ADME, organism-based; details: in vivo
[3] = Oral bioavailability in rat; type: ADME, organism-based; details: in vivo
[4] = Bioavailability in rat at 2 mg/kg, po; type: ADME, organism-based; details: in vivo
[5] = system: Human betaherpesvirus 5; assay: Antiviral activity against HCMV infected HFF cells after 5 to 7 days by viral yield assay; type: functional
How it was run: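 rCMVLUC-infected HFF cells incubated 5–7 days with varying drug concentrations; viral yield determined by immunofluorescence using human anti-HCMV antiserum.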

[6] = Cytotoxicity against human Jurkat cells by alamar blue assay; type: cell-based
How it was run: (§1)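 Cells seeded and exposed to a range of compound concentrations; Alamar blue added at 0, 24, 48 and 72 h, fluorescence read after further 3 h incubation. IC50 = concentration inhibiting cell growth by 50%.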

[7] = Cytotoxicity against human bone marrow cells assessed as inhibition of CFU-GM formation after 15 days; type: cell-based, Bone marrow cell
How it was run: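 Human bone marrow cells washed in IMDM–2% FBS, viable nucleated/mononuclear cells counted, adjusted to 10⁶ cells/mL, drug added, diluted 1:10 in methylcellulose medium and plated. After 15 days at 37 °C, humid 5% CO₂, CFU-GM colonies counted microscopically; IC50 = concentration halving colony formation.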

[8] = Cytotoxicity against HFF cells by alamar blue assay; type: cell-based; details: human; how it was run: as §1
[9] = Human betaherpesvirus 5, HFF, 120 h

Structure (SMILES)	IC50 [1, 9]	further results
Cc1nc(NC(C)CCc2ccccc2)nc(-n2ccnc2C)c1[N+](=O)[O-] (stereo not given)	350 nM	
CCS(=O)(=O)CCNc1nc(C)c([N+](=O)[O-])c(-n2ccnc2C)n1	1300 nM	
Cc1nc(N[C@@H]2COC[C@@H]2C)nc(-n2ccnc2C)c1[N+](=O)[O-]	150 nM	
Cc1nc(NC2CCS(=O)(=O)CC2)nc(-n2ccnc2C)c1[N+](=O)[O-]	> 5000 nM	
Cc1nc(NCc2ccc(C(F)(F)F)cc2F)nc(-n2ccnc2C)c1[N+](=O)[O-]	200 nM	
Cc1nc(NC2CCCC2)nc(-n2ccnc2C)c1[N+](=O)[O-]	600 nM	
Cc1nc(N[C@H]2CCCC[C@H]2C)nc(-n2ccnc2C)c1[N+](=O)[O-]	700 nM	
CCC(C)Nc1nc(C)c([N+](=O)[O-])c(-n2ccnc2C)n1 (stereo not given)	500 nM	
Cc1nc(NCc2ccccc2OC(F)(F)F)nc(-n2ccnc2C)c1[N+](=O)[O-]	200 nM	
Cc1ccccc1CNc1nc(C)c([N+](=O)[O-])c(-n2ccnc2C)n1	200 nM	
Cc1nc(NCc2cccnc2)nc(-n2ccnc2C)c1[N+](=O)[O-]	800 nM	
Cc1nc(NCC2CCCO2)nc(-n2ccnc2C)c1[N+](=O)[O-] (stereo not given)	1000 nM	
CCNc1nc(C)c([N+](=O)[O-])c(-n2ccnc2C)n1	1000 nM	
Cc1cccc(CNc2nc(C)c([N+](=O)[O-])c(-n3ccnc3C)n2)c1	500 nM	
Cc1nc(NC2CCC[C@@H](C)C2)nc(-n2ccnc2C)c1[N+](=O)[O-] (stereo not given in full)	150 nM	
Cc1nc(N[C@H]2COC[C@H]2C)nc(-n2ccnc2C)c1[N+](=O)[O-]	200 nM	
Cc1nc(NCc2ccc(C(F)(F)F)cc2)nc(-n2ccnc2C)c1[N+](=O)[O-]	200 nM	
Cc1nc(NCc2ccc(F)c(F)c2)nc(-n2ccnc2C)c1[N+](=O)[O-]	400 nM	
Cc1nc(NCc2cccc(OC(F)(F)F)c2)nc(-n2ccnc2C)c1[N+](=O)[O-]	300 nM	
Cc1nc(NC2CCC(C)CC2)nc(-n2ccnc2C)c1[N+](=O)[O-] (stereo not given)	200 nM	
Cc1nc(NCc2ccc(F)cc2)nc(-n2ccnc2C)c1[N+](=O)[O-]	150 nM	

Structure (SMILES)	IC50 [1, 9]	further results
Cc1ccc(CNc2nc(C)c([N+](=O)[O-])c(-n3ccnc3C)n2)cc1	1600 nM	
Cc1nc(N[C@H]2CC=CC[C@@H]2C)nc(-n2ccnc2C)c1[N+](=O)[O-]	300 nM	
CCSCCNc1nc(C)c([N+](=O)[O-])c(-n2ccnc2C)n1	200 nM	
Cc1nc(N[C@H]2CC=CC[C@H]2C)nc(-n2ccnc2C)c1[N+](=O)[O-]	1500 nM	
COc1cccc(CNc2nc(C)c([N+](=O)[O-])c(-n3ccnc3C)n2)c1	300 nM	
Cc1nc(NCc2ccccn2)nc(-n2ccnc2C)c1[N+](=O)[O-]	500 nM	
Cc1nc(NCc2ccc(Cl)c(Cl)c2)nc(-n2ccnc2C)c1[N+](=O)[O-]	200 nM	
Cc1nc(NC2CCCOC2C)nc(-n2ccnc2C)c1[N+](=O)[O-] (stereo not given)	700 nM	
Cc1nc(NC2CCOCC2)nc(-n2ccnc2C)c1[N+](=O)[O-]	3000 nM	
Cc1nc(NC[C@@H]2OCCC[C@H]2C)nc(-n2ccnc2C)c1[N+](=O)[O-]	400 nM	
Cc1nc(N[C@H]2CCCC[C@@H]2C)nc(-n2ccnc2C)c1[N+](=O)[O-]	100 nM	
Cc1nc(NC2CCSCC2)nc(-n2ccnc2C)c1[N+](=O)[O-]	400 nM	
Cc1nc(NCC2CCCCO2)nc(-n2ccnc2C)c1[N+](=O)[O-] (stereo not given)	4000 nM	
Cc1nc(N[C@@H]2CCO[C@@H]2C)nc(-n2ccnc2C)c1[N+](=O)[O-]	500 nM	
Cc1nc(NC2CCCCC2C)nc(-n2ccnc2C)c1[N+](=O)[O-] (stereo not given)	80 nM	
COCCCNc1nc(C)c([N+](=O)[O-])c(-n2ccnc2C)n1	2300 nM	
Cc1nc(NCc2ccc(F)cc2Cl)nc(-n2ccnc2C)c1[N+](=O)[O-]	250 nM	
Cc1nc(N[C@H]2CCOC[C@@H]2C)nc(-n2ccnc2C)c1[N+](=O)[O-]	130 nM	clearance [2]: 36.7 mL/min/kg; bioavailability [3]: 57%
CC[C@@H]1CC=CC[C@@H]1Nc1nc(C)c([N+](=O)[O-])c(-n2ccnc2C)n1	100 nM	
Cc1nc(NC2CCC(C)C2)nc(-n2ccnc2C)c1[N+](=O)[O-] (stereo not given)	100 nM	
Cc1nc(NC2CCSC2)nc(-n2ccnc2C)c1[N+](=O)[O-] (stereo not given)	250 nM	

Structure (SMILES)	IC50 [1, 9]	further results
Cc1nc(N[C@@H]2CCO[C@H]2C)nc(-n2ccnc2C)c1[N+](=O)[O-]	600 nM	
Cc1nc(N)nc(-n2ccnc2C)c1[N+](=O)[O-]	2000 nM	bioavailability [4]: 59%
Cc1nc(NCC2CCCCC2)nc(-n2ccnc2C)c1[N+](=O)[O-]	120 nM	
Cc1nc(NCc2ccc(Cl)cc2)nc(-n2ccnc2C)c1[N+](=O)[O-]	300 nM	
Cc1nc(NC(C)CCC(C)C)nc(-n2ccnc2C)c1[N+](=O)[O-] (stereo not given)	2300 nM	
Cc1nc(NC2CCCC2C)nc(-n2ccnc2C)c1[N+](=O)[O-] (stereo not given)	500 nM	
Cc1nc(NCc2cc(C(F)(F)F)cc(C(F)(F)F)c2)nc(-n2ccnc2C)c1[N+](=O)[O-]	15000 nM	
Nc1ccn(C[C@@H](CO)OCP(=O)(O)O)c(=O)n1.O.O [CIDOFOVIR]	350 nM	EC99.9 [5]: 0.9 µM; CC50 [6]: 100000 nM; CC50 at 360 h [7]: 6000 nM; CC50 [8]: 100000 nM
Cc1nc(NCc2cccc(F)c2)nc(-n2ccnc2C)c1[N+](=O)[O-]	250 nM	
Cc1nc(NCCC(C)C)nc(-n2ccnc2C)c1[N+](=O)[O-]	300 nM	
COCC(C)Nc1nc(C)c([N+](=O)[O-])c(-n2ccnc2C)n1 (stereo not given)	900 nM	
CC[C@H]1CCCC[C@@H]1Nc1nc(C)c([N+](=O)[O-])c(-n2ccnc2C)n1	90 nM	
Cc1nc(N[C@H]2CCS(=O)(=O)[C@@H]2C)nc(-n2ccnc2C)c1[N+](=O)[O-]	2000 nM	
Cc1nc(NC2CCCCC2)nc(-n2ccnc2C)c1[N+](=O)[O-]	200 nM	
Cc1nc(NC(C)CC(C)C)nc(-n2ccnc2C)c1[N+](=O)[O-] (stereo not given)	130 nM	
Cc1nc(NCc2cccc(Cl)c2Cl)nc(-n2ccnc2C)c1[N+](=O)[O-]	200 nM	
Cc1nc(NCC2OCCC2C)nc(-n2ccnc2C)c1[N+](=O)[O-] (stereo not given)	300 nM	
Cc1nc(NC2CCC[C@H](C)C2)nc(-n2ccnc2C)c1[N+](=O)[O-] (stereo not given in full)	150 nM	
Cc1nc(N[C@@H]2COC[C@@H]2C)nc(-n2ccnc2C)c1[N+](=O)[O-].Cl		EC99.9 [5]: 0.4 µM; IC50 ([1]; hff): 130 nM; CC50 [6]: 50000 nM; clearance [2]: 23.3 mL/min/kg; bioavailability [3]: 21%; CC50 at 360 h [7]: 50000 nM; CC50 [8]: 100000 nM
Nc1nc2c(ncn2COC(CO)CO)c(=O)[nH]1 [GANCICLOVIR]	1000 nM	EC99.9 [5]: 5 µM; CC50 [6]: > 100000 nM; CC50 at 360 h [7]: 30000 nM; CC50 [8]: > 100000 nM
Cc1nc(NCc2cc(F)ccc2F)nc(-n2ccnc2C)c1[N+](=O)[O-]	150 nM	
